The source of these data is ChEMBL document CHEMBL3576854, “Northalrugosidine is a bisbenzyltetrahydroisoquinoline alkaloid from Thalictrum alpinum with in vivo antileishmanial activity” (J Nat Prod, 2015).

The subject of series [1] is Mus musculus. Briefly: Toxicity in BALB/c mouse at 2.8 to 70 mg/kg, iv after 2 weeks. The series is classed as organism-based. The following applies: in vivo, 336 h, in the assay text read “2.8 to 11.1 mg/kg” for “2.8 to 70 mg/kg”. In a few lines:
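Infected BALB/c mice (about 18 g) watched for overt toxicity over two weeks after one 100 µL iv dose in 10% DMSO/PBS: vehicle, test doses 2.8, 5.6 or 11.1 mg/kg, or sodium stibogluconate 70 mg/kg.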

Series [2] is described as follows: Selectivity index, ratio of IC50 for HT-29 cells to IC50 for transgenic DsRed2 Leishmania donovani promastigotes strain LV82. The series is classed as toxicity, cell-based. As to conditions: human; read-out: Ratio IC50. In a few lines:
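Ratio of the HT-29 cytotoxicity IC50 (72 h, sulforhodamine B) to the IC50 against DsRed2 L. donovani LV 82 promastigotes (72 h at 23 °C, flow cytometry).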

The subject of series [3] is Leishmania donovani. In words: Antileishmanial activity against transgenic DsRed2 Leishmania donovani promastigotes strain LV82 assessed as parasite killing after 72 hrs by flow cytometry. The series is classed as functional, organism-based. As to conditions: LV82, 72 h.
In series [4] the test system is Leishmania donovani. In words: Antileishmanial activity against Leishmania donovani promastigotes stain LV82 infected in iv dosed BALB/c mouse assessed as parasite burden reduction in liver cells after 2 weeks of postinjection by Giemsa staining-light microscopy. The series is classed as functional, organism-based. In outline: (§1)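 BALB/c mice infected by tail vein with 10^7 L. donovani LV 82 amastigotes; treated iv two weeks post-infection (100 µL; 2.8, 5.6 or 11.1 mg/kg in 10% DMSO/PBS; vehicle negative control; sodium stibogluconate 70 mg/kg positive control). Sacrificed two weeks later; liver and spleen weighed, impression smears MeOH-fixed, Giemsa-stained, amastigotes counted per 1000 host nuclei by light microscopy; LDU = organ weight (g) × that count.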

Series [5] has as its system Leishmania donovani. Briefly: Antileishmanial activity against Leishmania donovani […] stain LV82 infected in iv dosed BALB/c mouse assessed as parasite burden reduction in spleen cells after 2 weeks of postinjection by Giemsa staining-light microscopy. The series is classed as functional, organism-based. In outline:
as §1

The test system of series [6] is HT-29. In words: Cytotoxicity against human HT-29 cells assessed as inhibition of cell survival after 72 hrs by sulforhodamine B assay. The following applies: HT-29, 72 h. The series is classed as cell-based. In outline: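 HT-29 cells, 9500 per well, exposed to a concentration series in triplicate for 72 h. Controls: 10% DMSO in water (negative) and paclitaxel in that carrier (positive).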
Background: In SRB staining, fixed cells bind dye roughly in proportion to their protein.

Take `COc1ccc2cc1Oc1ccc(cc1)C[C@H]1c3cc(OC)c(OC)c(c3CCN1C)Oc1c(O)c(OC)cc3c1[C@H](C2)NCC3`: the Activity result in series [1] was “Non-toxic”. For the same molecule, the selectivity ratio in series [2] came out at 29.3. In addition, the IC50 came to 0.28 µM in series [3] and 8.2 µM in series [6]. Moreover, the inhibition result in series [4] and in series [5] was “Dose-dependent effect” each time.
On to `COc1ccc2cc1Oc1ccc(cc1)C[C@H]1c3cc(OC)c(OC)c(c3CCN1C)Oc1c(OC)c(OC)cc3c1[C@H](C2)N(C)CC3` [THALIDASINE], for which the selectivity ratio in series [2] turned out to be 0.5. Besides, the figures for the IC50 in series [3] and in series [6] were 10.1 µM and 5.5 µM, respectively.
In the case of `COc1ccc2cc1Oc1ccc(cc1)C[C@H]1c3cc(OC)c(OC)c(c3CCN1C)Oc1c(O)c(OC)cc3c1[C@H](C2)N(C)CC3` [THALRUGOSIDINE], the selectivity ratio in series [2] came out at 3.6. The IC50 was 1 µM in series [3] and 3.6 µM in series [6].

The term IC50 denotes the concentration that inhibits the measured activity by half.
